This note sets out measurements from ChEMBL document CHEMBL3351938, “C5-Alkyl-2-methylurea-Substituted Pyridines as a New Class of Glucokinase Activators” (ACS Med Chem Lett, 2014).

Calls of active or inactive are those of the source. The calls are words filed in the database; no cut-off is given here.

Assay [1] relates to Mus musculus. Kind of assay: Antidiabetic activity in fasted ob/ob mouse assessed as reduction in blood glucose AUC compound administered orally 30 mins prior glucose challenge by oral glucose tolerance test relative to control. The format is functional, organism-based. The gist of the method:
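OGTT in fasted ob/ob mice with oral doses of 0.3, 1, 3 and 10 mg/kg; blood glucose AUC compared to vehicle by two-way ANOVA.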

Assay [2] concerns the target T1, Hexokinase-4 (Homo sapiens) (UniProt P35557).
T1 sequence (whole entry): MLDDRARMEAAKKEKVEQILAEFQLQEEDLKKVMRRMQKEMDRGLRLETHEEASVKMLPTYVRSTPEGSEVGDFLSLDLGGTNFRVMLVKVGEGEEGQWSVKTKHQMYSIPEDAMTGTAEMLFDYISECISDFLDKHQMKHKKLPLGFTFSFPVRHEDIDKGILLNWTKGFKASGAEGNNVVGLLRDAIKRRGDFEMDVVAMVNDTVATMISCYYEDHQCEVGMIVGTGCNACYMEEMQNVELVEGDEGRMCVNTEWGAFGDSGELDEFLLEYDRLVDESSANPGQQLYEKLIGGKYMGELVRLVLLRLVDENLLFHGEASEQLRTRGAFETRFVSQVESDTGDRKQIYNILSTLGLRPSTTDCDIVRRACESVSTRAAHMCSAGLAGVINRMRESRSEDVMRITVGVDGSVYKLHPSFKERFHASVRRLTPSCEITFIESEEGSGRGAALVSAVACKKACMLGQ
Put plainly: Activity of activated human recombinant Glucokinase assessed as maximum glucose phosphorylation measured over 5 mins by spectrophotometry relative to unactivated enzyme. The gist of the method: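 Recombinant human GK; V_max is the maximal velocity of glucose phosphorylation by activated GK divided by that of unactivated GK; n = 2.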

Assay [3] concerns Mus musculus. Put plainly: Antidiabetic activity in C57Bl/6 mouse assessed as reduction in blood glucose AUC at 30 mg/kg, po administered 30 mins prior glucose challenge by oral glucose tolerance test. The format is functional, organism-based. More on the design: dose 30 mg/kg. The gist of the method: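 Oral dose–response OGTT in C57Bl/6 mice at 3, 10 and 30 mg/kg; blood glucose area-under-curve assessed; significance versus vehicle by two-way ANOVA.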

In the case of `CCn1nccc1Oc1cc(C[C@H]2C[C@](C)(O)C2)cnc1NC(=O)NC`, the Activity entry in the assay with Mus musculus [1] is “Dose-dependent effect”.

Regarding `CCn1nccc1Oc1cc(CN2CCOCC2)cnc1NC(=O)NC`, in assay [2], the Ratio was found to be 0.78.

Take `CCn1nccc1Oc1cc(C(O)C2CCOCC2)cnc1NC(=O)NC` (stereo unspecified): the Ratio in assay [2] is 0.82.

On to `CCn1nccc1Oc1cc(CCCC(C)(C)O)cnc1NC(=O)NC`, for which the Ratio in assay [2] worked out at 0.75.

Turning to `CCn1nccc1Oc1cc(C[C@H]2CC[C@H](O)CC2)cnc1NC(=O)NC`, in assay [2], the Ratio worked out at 0.79.

Consider `CCc1ncccc1Oc1cc(CC(C)C)cnc1NC(=O)NC`, for which, in assay [2], the Ratio was 0.82.

On to `CCc1ncccc1Oc1cc(CCCCO)cnc1NC(=O)NC`, for which, in assay [2], the Ratio was 0.86.

For `CCn1nccc1Oc1cc(C[C@@H]2CCO[C@@H](COC)C2)cnc1NC(=O)NC`, the Ratio in assay [2] came out at 0.78.

Turning to `CCc1ncccc1Oc1cc(CC2CCOCC2)cnc1NC(=O)NC`, the Ratio in assay [2] stood at 0.75.

Regarding `CCn1nccc1Oc1cc(CCCCOC)cnc1NC(=O)NC`, in assay [2], the Ratio was 0.83.

On to `CCn1nccc1Oc1cc(C[C@H]2CC[C@@H](O)CC2)cnc1NC(=O)NC`, for which, in assay [2], the Ratio was 0.66.

For `CCn1nccc1Oc1cc(C[C@H]2C[C@H](O)C2)cnc1NC(=O)NC`, in assay [2], the Ratio amounted to 0.96.

Regarding `CCn1nccc1Oc1cc(C[C@H]2C[C@@H](O)C2)cnc1NC(=O)NC`, the Ratio in assay [2] stood at 0.88.

Turning to `CCc1ncccc1Oc1cc(CC2CCCCC2)cnc1NC(=O)NC`, the Ratio in assay [2] was 0.73.

With `CCn1nc(COC)cc1Oc1cc(CC2CCOCC2)cnc1NC(=O)NC`, the Ratio in assay [2] is 0.71.

For `CCc1ncccc1Oc1cc(CCCCOC)cnc1NC(=O)NC`, the Ratio in assay [2] was 0.74.

Turning to `CNC(=O)Nc1ncc(CC2CCOCC2)cc1Oc1ccnn1C(C)C`, the Ratio in assay [2] was 0.6.

In the case of `CCn1nccc1Oc1cc(C[C@H]2C[C@@](C)(O)C2)cnc1NC(=O)NC`, in assay [2], the Ratio was 0.8.

On to `CCn1nccc1Oc1cc(C[C@H]2CCO[C@H](COC)C2)cnc1NC(=O)NC`, for which the Ratio in assay [2] was determined as 0.76.

On to `CCn1nccc1Oc1cc(C[C@H]2CC[C@@](C)(O)CC2)cnc1NC(=O)NC`, for which the Ratio in assay [2] amounted to 0.82.

As to `CCc1ncccc1Oc1cc(CCCC(C)(C)O)cnc1NC(=O)NC`, the Ratio in assay [2] came out at 0.73.

As for `CCOCCc1cnc(NC(=O)NC)c(Oc2cccnc2CC)c1`, the Ratio in assay [2] was 0.7.

In the case of `CCn1nccc1Oc1cc(C[C@H]2CC[C@](C)(O)CC2)cnc1NC(=O)NC`, the Ratio in assay [2] came to 0.71.

Take `CCn1nccc1Oc1cc(CC2CCOCC2)cnc1NC(=O)NC`: the Ratio in assay [2] was determined as 0.8. The result in the assay with Mus musculus [3] was Active.

In the case of `CCc1ncccc1Oc1cc(CCCOC)cnc1NC(=O)NC`, the Ratio in assay [2] came to 0.78.
